Measurements gathered from unrelated publications.
Compare with care: the assays were run in different laboratories.
Target: Inhibitor of nuclear factor kappa-B kinase subunit epsilon (IKBKE, Homo sapiens, UniProt Q14164)
Residues used in one study (Q14164 1-716): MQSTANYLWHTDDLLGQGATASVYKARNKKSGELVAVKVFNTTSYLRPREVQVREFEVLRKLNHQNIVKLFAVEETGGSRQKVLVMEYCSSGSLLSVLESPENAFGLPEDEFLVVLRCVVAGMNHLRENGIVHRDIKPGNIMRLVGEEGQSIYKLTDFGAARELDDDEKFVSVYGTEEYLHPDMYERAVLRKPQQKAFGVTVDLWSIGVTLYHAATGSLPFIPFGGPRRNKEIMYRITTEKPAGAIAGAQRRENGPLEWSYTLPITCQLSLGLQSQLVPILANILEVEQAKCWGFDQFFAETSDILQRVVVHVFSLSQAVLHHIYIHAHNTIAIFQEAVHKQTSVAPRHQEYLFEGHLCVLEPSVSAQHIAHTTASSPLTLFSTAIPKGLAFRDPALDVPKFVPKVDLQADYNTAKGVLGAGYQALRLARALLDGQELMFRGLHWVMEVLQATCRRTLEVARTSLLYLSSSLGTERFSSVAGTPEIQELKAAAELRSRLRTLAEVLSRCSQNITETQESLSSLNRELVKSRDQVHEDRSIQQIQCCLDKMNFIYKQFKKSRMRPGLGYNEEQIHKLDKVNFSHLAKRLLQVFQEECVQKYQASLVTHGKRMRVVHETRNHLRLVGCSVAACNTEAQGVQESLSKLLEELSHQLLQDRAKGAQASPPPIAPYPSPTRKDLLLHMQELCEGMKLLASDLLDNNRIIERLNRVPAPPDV

Compound	read-out	technique	tested at	remaining binding [%]
C[C@@H](c1ccc(-n2cnc3c(N)ncnc32)cc1)N1CCc2nn(C)c(Cc3ccccc3)c2C1=O	binding	competition with immobilised ligand	0.1 µM	73
CCCOc1ccc([C@@H]2[C@@H](C(=O)O)[C@H](c3ccc4c(c3)OCO4)CN2CC(=O)Nc2c(CC)cccc2CC)cc1	cell-free assay	competition with immobilised ligand	1 µM	85
O=C(NCC1CCOCC1)c1n[nH]cc1NC(=O)c1c(F)cccc1F	binding	competition with immobilised ligand	1 µM	81
O=C(c1ccc(Nc2ncc(Cl)c(-c3ccc(Cl)s3)n2)cc1)N1CCC(N2CCCC2)CC1	binding	competition with immobilised ligand	1 µM	7.7
CN(C)c1ncc(F)c(-c2cnn3ncccc23)n1	binding		1 µM	99
Nc1ncc2c(n1)-c1c([nH]c3ccc(C#CC4CC4)cc13)CCCC2	binding	competition with immobilised ligand	1 µM	83
CN(C)CC#Cc1ccc(OCCCc2sc(N3CCc4cccc(C(=O)Nc5nc6ccccc6s5)c4C3)nc2C(=O)O)c(F)c1	cell-free assay	competition with immobilised ligand	1 µM	100
O=C(c1ccc(Nc2nccc(-c3cc4ccccc4s3)n2)cc1)N1CCC(N2CCCC2)CC1	binding	competition with immobilised ligand	1 µM	31
CCC(=O)N[C@@H]1CC[C@H](C(=O)N(C)c2ccc(-c3nc4ccccc4o3)cc2)C1	cell-free assay	competition with immobilised ligand	1 µM	60
CN(C)c1nccc(-c2cnc3ncccn23)n1	binding		1 µM	100
CCc1ccccc1C(=O)Nc1n[nH]c2c(C)c(F)c(C3C(C#N)=C(C)N(C)C(C)=C3C#N)cc12	cell-free assay	competition with immobilised ligand	1 µM	68
C[C@H]1CCN(c2nccc(-c3cnn4ncccc34)n2)C1	binding		1 µM	79
CNC(=O)[C@@H]1CC[C@@H](n2c(-c3ccc4cnccc4c3)nc3ccc(C(=O)NCc4cccc(C(N)=O)c4)cc32)C1	binding	competition with immobilised ligand	1 µM	98
CCN1CCN(Cc2ccc(C(=O)Nc3ccc(C)c(Oc4ccc5c(c4)CC(=O)N5)c3)cc2C(F)(F)F)CC1	binding	competition with immobilised ligand	1 µM	100
CC1CCCN1c1nccc(-c2cnn3ncccc23)n1 (centres unmarked)	binding		1 µM	100
CC1=C(C#N)[C@@H](c2ccc3[nH]nc(C)c3c2)C(C#N)=C(c2ccc(Cl)cc2)N1	cell-free assay	competition with immobilised ligand	1 µM	100
CN(c1nccc(-c2cnn3ncccc23)n1)C1CC1	binding		1 µM	100
Cc1cnc(Nc2ccc(C(=O)N3CCC(N4CCCC4)CC3)cc2)nc1-c1cc2ccccc2s1	binding	competition with immobilised ligand	1 µM	18
N[C@@H]1CCN(c2nccc(-c3cnn4ncccc34)n2)C1	binding		1 µM	100
Nc1cnc(N2CCc3cc(S(=O)(=O)Nc4c(F)cc(Cl)cc4F)cc(N4CCCC4=O)c32)nc1	cell-free assay	competition with immobilised ligand	1 µM	95
